# Most compounds without a hit are left out; they make up all but 1.7% or so of the library.
# STEP block = inhibitors of human striatal-enriched phosphatase STEP; recombinant STEP, OMFP fluorogenic substrate, fluorescence; 360,000 compounds, 0.25% hits; AID 588621; P54829; inhibition, % at 20 µM;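 active means inhibition at 20 µM, scaled per plate between control wells, above about 37%, limit read from the data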;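 further: 0% = DMSO with enzyme and substrate and 100% = substrate only without enzyme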
#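 System: STEP (striatal-enriched tyrosine phosphatase) enzyme, cell-free; medium: Bis-Tris pH 6.0 buffer with DTT, detergent; dosing: 20 µM, 1% DMSO; times: reaction 20 min, ambient temperature; detection: fluorescence, 480/540 nm; read-out basis: normalized % inhibition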
# SUMO1 PPI mod = modulators of human SUMO1-mediated protein-protein interactions; P63165; SUMO1 binding to a labelled peptide, TR-FRET, 1 h; inhibition, % at 20 µM; 360,000 compounds, 0.33% hits; AID 602429; in the data active means inhibition above about 37%
# LMPTP block = LMPTP (human) inhibition; AID 651560; 360,000 compounds, 0.22% hits; recombinant LMPTP-A, OMFP fluorogenic substrate, fluorescence intensity; inhibition, % at 20 µM;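 active means compounds that cut the enzyme signal by at least half of the control window in the single-dose screen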;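 further: plate controls were DMSO wells with enzyme plus substrate for no effect and substrate without enzyme for full effect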
#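 Test system – LMPTP-A phosphatase enzyme · Quantity – 0.625 nM LMPTP-A final · Reagent – OMFP substrate, 400 µM final · Dosing – one test concentration per compound, 20 µM, with 3% DMSO overall · Timing – 50 min enzyme reaction at room temperature, protected from light · Detection – fluorescence intensity · Controls – substrate-only low control, DMSO enzyme-plus-substrate high control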
# DNMT1 inh = blocks human DNA methyltransferase DNMT1. P26358. DNMT1 molecular beacon, Hinp1I cleavage, fluorescence. inhibition (reported as % activation of signal), % at 10 µM. 360,000 compounds, 0.83% hits. AID 588458; in the data active means inhibition above about 50%
# Scp1 inh = blocks human Scp-1 phosphatase activity; Q9GZU7; Recombinant Scp1, phosphopeptide, malachite green phosphate absorbance; inhibition, % at 20 µM; 340,000 compounds, 0.88% hits; AID 493091;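 active means inhibition above about 50% at 20 µM, limit read from the data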;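 further: plate controls were DMSO wells with enzyme for no effect and wells lacking enzyme for full effect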
#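 Test system: SCP-1 catalytic domain; Buffer or medium: Acidic Tris acetate buffer with magnesium and detergent; Also added: Phosphorylated 17-residue peptide substrate; Compound: single 20 µM dose, 1% DMSO; Schedule: enzyme reaction 45 min at room temperature, colour 5 min, stabilisation 30 min; Signal: Phosphate-binding colour reagent, absorbance read at 630 nm.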
# DNMT1 interf DR = beacon fluorescence artifact, dose response counter-screen; shares compounds with DNMT1 inh; molecular beacon fluorescence, spectral interference counter-screen; IC50, µM; 200 tested, under 10 active; call rule not given here
# DNMT1 inh conf = DNMT1 inhibition confirmation, single concentration; shares compounds with DNMT1 inh; DNMT1 molecular beacon HinP1I cleavage, fluorescence; inhibition, % at 10 µM; 2,300 compounds, 8% hits; AID 602385;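 active means average inhibition of at least 30% in the single-concentration confirmation test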
# Beacon interf = beacon fluorescence artifact counter-screen. shares compounds with DNMT1 inh. DNMT1 molecular beacon spectral interference counterscreen, fluorescence 485/520. activation (fluorescence interference), % at 10 µM. 2,300 compounds, 1% hits. AID 602387;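 active means activation of at least 30% at 10 µM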;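 further: DNMT1 catalytic domain with a HinP1I cleavage step and a FAM/dabcyl DNA beacon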
# * hit, by the source's call; x = no result shown.
SMILES,STEP block,SUMO1 PPI mod,LMPTP block,DNMT1 inh,Scp1 inh,DNMT1 inh conf,Beacon interf,others
COc1ccc(NC(=O)CCNC(=O)C2CCN(S(=O)(=O)c3ccccc3)CC2)cc1OC,4,-2,-3,-1,x,x,x,
COc1ccc(CN(C)CCCn2cnc3c(OCc4ccccc4)ncnc32)cc1OC,-1,5,-1,2,0,x,x,
O=C1NC(=O)C2(N1)C(=O)c1cccc3cccc2c13 (centres undefined),-1,-16,-3,92*,x,49*,70*,
Cc1cc2c(=Cc3ccc(N(C)C)cc3)c3ccccc3n2[n+]1C,24,-134,45,12,-5,x,x,
COc1ccc2[nH]c(C)c(CCN3C(=O)C4C5C=CC(C5)C4C3=O)c2c1 (centres undefined),-2,0,0,82*,-16,0,1,
CCOC(=O)C1=C[C@@H](CC)N(S(=O)(=O)c2ccc(C)cc2)[C@H]1c1cccs1,3,5,2,-4,x,x,x,
COc1ccc(CC(=O)Nc2ccc(-c3noc(-c4ccc(Cl)cc4)n3)cc2)cc1,6,15,22,51*,10,4,-5,
CCCC[C@@H]1C=C(C(=O)O)[C@H](c2ccc(CC)cc2)N1S(=O)(=O)c1ccc(C)cc1,2,9,-1,2,-11,x,x,
CCN1CCc2nc(NC(=O)C(c3ccccc3)c3ccccc3)sc2C1,0,-16,2,63*,4,1,4,
Cc1cccc(NC(=O)/C(=C\c2ccc([N+](=O)[O-])o2)NC(=O)c2ccc(Cl)cc2)c1,7,-13,9,85*,45,-1,3,
Cc1cc(C)cc(Nc2nc3c(S(=O)(=O)c4ccccc4)nnn3c3ccccc23)c1,3,-4,-1,54*,-1,3,-4,
CCCCCn1c(=NC(C)=O)c(C#N)cc2c(=O)n3ccccc3nc21,0,-12,18,78*,2,2,2,
Cc1ccc(CNC(=O)c2nnn(CC(=O)Nc3cccc(C)c3C)c2N)cc1,0,2,23,61*,-3,12,-3,
Cc1ccc(C(=O)Nc2cccc(C(F)(F)F)c2)cc1NC(=O)c1[nH]cnc1C(N)=O,0,9,-1,56*,-3,3,-1,
Cc1ccc(/C=C2\SC(N3CCN(C(c4ccccc4)c4ccccc4)CC3)=NC2=O)o1,3,-1,6,79*,-6,-4,-5,
Cc1nc2c(OCCOc3ccc(F)cc3)cccn2c1N(C)C(=O)CCC1CCCC1,4,-1,3,-9,x,x,x,
COc1ccc(-c2ccc(C#N)c(SCC(=O)Nc3sc4c(c3C#N)CCC4)n2)cc1OC,1,2,-1,61*,-1,-3,-4,
COCCNC(=O)C1(C)CCCN(Cc2ccc(Cl)c(Cl)c2)C1 (centres undefined),4,2,-2,0,x,x,x,
Cc1cc(C)cc(C(=O)NC(CC(N)=O)c2ccc(N3CCC(Cc4ccccc4)CC3)c([N+](=O)[O-])c2)c1 (centres undefined),-1,2,3,-8,-4,x,x,
CO/N=C\CC(=O)Nc1ccc(Oc2ccccc2)cc1,8,-2,1,-3,-5,x,x,
Nn1c(SCC(=O)Nc2ccc(F)cc2F)nnc1C1CCCCC1,-3,5,0,1,-8,x,x,
COc1cccc(N(CC(=O)NCc2ccco2)C(=O)CCC(=O)Nc2nccs2)c1,0,-2,1,-4,-5,x,x,
CCCC(=O)Nc1ccc(C(=O)COC(=O)c2cc(C)oc2C)cc1,-2,-2,2,-2,-10,x,x,
COc1ccc(-c2csc3nc(-c4ccc(C)cc4)oc(=O)c23)cc1OC,14,0,13,85*,41,0,-8,
O=C1C=C(O)CC(c2ccco2)C1 (centres undefined),1,18,-1,80*,44,4,3,
SMILES,STEP block,SUMO1 PPI mod,LMPTP block,DNMT1 inh,Scp1 inh,DNMT1 inh conf,Beacon interf,others
Cc1nc2ccccc2c(=O)n1/N=C/c1ccccc1O,-3,5,-1,-1,-14,x,x,
Cc1ccc(S(=O)(=O)N2C[C@H]3[C@H]4C(=O)N(c5ccccc5)C(=O)[C@H]4C[C@H](OC(=O)NC4CCCC4)[C@@]3(O)C2)cc1,0,-1,0,-1,x,x,x,
CC(=O)Nc1ccc(S(=O)(=O)Nc2nc3ccccc3nc2Nc2ccc(C(=O)O)c(O)c2)cc1,12,57*,8,77*,87*,4,13,
CC1(C)CCCN(C(=O)c2coc(=O)c(Br)c2)C1,97*,3,54*,87*,96*,103*,-4,DNMT1 interf DR=>99
Cc1ccc(-n2nc3c(c2NC(=O)C(C)(C)C)CS(=O)(=O)C3)cc1,-2,0,-1,3,-2,x,x,
O=C(/C=C/c1ccco1)N1CCC(Cc2ccccc2)CC1,1,1,4,87*,17,7,-2,
COCCNC(=O)C1CCCN(C(=O)c2cc(-c3cccs3)oc2C)CC1 (centres undefined),-1,-6,-1,3,x,x,x,
O=C1N=C(N2CCOCC2)S/C1=C\c1cccnc1,-4,-5,-1,1,-3,x,x,
CCN(CC)CCNC(=O)c1nn(-c2ccc(Cl)cc2)c2c1CCc1cc(OC)ccc1-2,-1,-17,0,-6,5,x,x,
O=C(NCCC1=CCCCC1)C(=O)NCc1ccccc1,-4,2,-1,4,-6,x,x,
O=C1OC(c2cccs2)=N/C1=C/c1ccc(-c2cccc(C(=O)O)c2)o1,16,30,1,85*,65*,13,-1,
Cc1ccc(N2C(=O)N(c3ccc(C)cc3)C3CS(=O)(=O)CC32)cc1 (centres undefined),-4,0,-1,1,-14,x,x,
O=C(COC(=O)c1ccccc1Cl)Nc1ccc2[nH]c(=O)[nH]c2c1,0,7,0,1,-3,x,x,
Nc1ccn([C@@H]2O[C@H](CNC(=O)[C@@H](Cc3cn(COCc4ccccc4)cn3)NC=O)[C@@H](O)[C@H]2O)c(=O)n1,0,4,-2,4,x,x,x,
COc1cccc(=O)c2c(C)n(CC(=O)c3ccccc3)c(C)c12,4,5,18,63*,18,0,1,
Cc1nnc(NC(=O)CSc2ccc(-c3ccco3)nn2)s1,12,24,9,53*,17,0,2,
